Bioassay records from PubChem BioAssay.
STAT1 activator: activators of IFN-gamma induced STAT1 signaling | NIH 3T3 STAT1-luciferase reporter, luminescence; 100% = IFN-gamma alone, no compound | activation (% of control), % at 5.5 µM | 200,000 compounds, 2.6% hits;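 active = activation above the screen-wide mean activation plus 3 SD, cut at about 130% in these data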;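 note: raw ratio to IFN-gamma control signal so 100% means no change and 0% no light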
PERK inhibitor: blocks human PERK kinase; Q9NZJ5; 220,000 compounds, 0.17% hits; CHO PERK-DD fusion, SEAP luminescence translation reporter; inhibition, % at 5.6 µM;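 active = inhibition above the mean inhibition of all tested compounds plus 3 SD, set separately per screening campaign, cut at about 2.9% in these data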;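 note: PERK kinase domain activated by AP20187 dimerizer at 100 nM; 0% = DMSO with dimerizer and 100% = rapamycin at 8.4 µM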
NF-kB expr up: NF-kB expression increase, human neuronal cells; NF-kB reporter expression; stronger effect = higher value; fold change at 12.5 µM; 190,000 compounds, 1.6% hits; AID 1239; in the data active = fold change above about 3.3
APP 5'UTR act: activates APP 5'UTR luciferase reporter | SH-SY5Y APP 5'UTR luciferase reporter, luminescence; zero percent = DMSO vehicle wells | activation, % at 2 µM | 190,000 compounds, 1% hits | AID 1276;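 active = activation above a set limit, based on mean plus 3 SD of controls, cut at about 140% in these data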
MDM2 E3 inh: Mdm2 E3 ligase (human) inhibition | signal enhancement, % at 5 µM | 210,000 compounds, 0.11% hits | Q00987 | cell-based MDM2 ubiquitination luciferase reporter, 2 h; 0 = plate control, 100 = twice control, blank-subtracted | AID 1230;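 active = signal enhancement of 30% or more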;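 note: luminescence tracks abundance of the self-degrading MDM2-luciferase fusion protein; higher signal means inhibition of MDM2 E3 ligase activity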
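system = mammalian cells stably expressing self-ubiquitinating, self-degrading MDM2 E3–luciferase fusion | quantity = 2000 cells per well seeded | incubation = 4 h cell settling then 2 h compound exposure, 37 °C | signal = SteadyLite luminescence, 15 min reagent step | benchmarks = plate control and blank wells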
AHR activator: activators of human aryl hydrocarbon receptor; AHR-responsive luciferase reporter cells, luminescence; activation, % at 5 µM; 320,000 compounds, 2.5% hits; in the data active = activation above about 47%;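 note: 0% = vehicle wells and 100% = reference agonist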
Target sequence (P35869 whole entry, looked up): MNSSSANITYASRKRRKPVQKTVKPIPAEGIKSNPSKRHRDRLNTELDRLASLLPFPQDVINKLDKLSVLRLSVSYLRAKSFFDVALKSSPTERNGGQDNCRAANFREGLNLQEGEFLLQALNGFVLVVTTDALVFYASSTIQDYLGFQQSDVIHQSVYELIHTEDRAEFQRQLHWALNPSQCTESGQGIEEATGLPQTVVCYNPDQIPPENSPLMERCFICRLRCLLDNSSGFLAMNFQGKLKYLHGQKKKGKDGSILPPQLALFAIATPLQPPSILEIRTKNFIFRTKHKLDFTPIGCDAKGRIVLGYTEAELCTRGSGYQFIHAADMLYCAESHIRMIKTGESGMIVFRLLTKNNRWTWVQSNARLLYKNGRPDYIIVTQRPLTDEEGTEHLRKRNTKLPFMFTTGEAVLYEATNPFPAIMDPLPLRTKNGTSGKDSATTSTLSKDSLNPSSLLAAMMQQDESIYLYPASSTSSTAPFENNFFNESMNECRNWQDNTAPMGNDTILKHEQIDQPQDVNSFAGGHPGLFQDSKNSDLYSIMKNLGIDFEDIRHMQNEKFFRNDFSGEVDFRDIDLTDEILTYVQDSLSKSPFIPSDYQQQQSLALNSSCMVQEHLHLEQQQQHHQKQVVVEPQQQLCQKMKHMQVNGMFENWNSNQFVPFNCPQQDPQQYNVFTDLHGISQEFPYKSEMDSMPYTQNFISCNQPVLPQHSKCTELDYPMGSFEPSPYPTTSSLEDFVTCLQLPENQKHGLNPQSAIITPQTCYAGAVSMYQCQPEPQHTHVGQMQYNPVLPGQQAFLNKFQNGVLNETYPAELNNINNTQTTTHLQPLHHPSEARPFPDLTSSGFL
Numbers without * were called inactive; x = no result shown. An excerpt weighted towards active compounds, which were near 4.5% of everything screened.

SMILES | STAT1 activator | PERK inhibitor | NF-kB expr up | APP 5'UTR act | MDM2 E3 inh | AHR activator
COc1ccc(/C(C)=N/Nc2nc(C)c(C(C)=O)s2)cc1 | x | x | x | x | x | 3
O=C(COc1ccc2c(c1)OCO2)Nc1ccc(Cl)cn1 | x | x | x | x | x | 28
COc1cccc(Oc2nnnn2-c2ccccc2)c1 | 131* | 0 | 2 | 25 | -24 | 5
O=C1COc2ccc(-c3csc(NCC4CCCO4)n3)cc2N1 (stereo not drawn) | 109 | 1 | 1.4 | 8 | -5 | 77*
CCOC(=O)C(C(=O)OCC)C(C(=O)OCC)N1CCOCC1 (stereo not drawn) | 103 | 1 | 1.4 | -2 | 3 | -1
O=S(=O)(c1ccc(Cl)cc1)N1CCCC(C(F)(F)F)C1 (stereo not drawn) | 94 | 1 | 1.2 | -3 | -6 | 2
O=C(NC1CCCC1)C(c1ccccn1)N(C(=O)c1csnn1)c1ccccc1F (stereo not drawn) | x | x | x | x | x | 1
Clc1ccc(-c2csc(N/N=C/c3cccnc3)n2)c(Cl)c1 | 105 | 0 | 1.3 | 3 | x | 20
CCOC(=O)c1sc(Nc2nc3ccc(OC)cc3s2)cc1C | 110 | 0 | 1.6 | 33 | -1 | 38
Oc1[nH]c2ccccc2c1N=NC(=S)N1CCOCC1 | x | -3 | x | x | 31* | 0
O=C(Cc1cccs1)NCCSc1c(-c2ccc(Cl)cc2)[nH]c2ccccc12 | 98 | 0 | 0.57 | 0 | x | 51*
CCOc1cc(/C=N/O)ccc1OCc1ccc([N+](=O)[O-])cc1 | 98 | -1 | 1.2 | 4 | -5 | 78*
N#CC1=C(N)OC2=C(CCc3ccccc32)C1c1ccccc1 (stereo not drawn) | 104 | 0 | 4.7* | -96 | 6 | 17
CCSc1ccc(-c2ccc(C)cc2)nn1 | 98 | 1 | 6.6* | 187* | -47 | x
Cc1ccc(OCC(=O)Nc2nnc(S(=O)(=O)N3CCC(C)CC3)s2)cc1 | x | x | x | x | x | 4
COc1ccc(C(=O)c2c3ccc(C(F)(F)F)cc3[n+]([O-])n2CCCC(N)=O)cc1 | x | x | x | x | x | 19
CC(=O)c1ccc(NC(=O)c2ccc(C)c(S(=O)(=O)N3CCOCC3)c2)cc1 | x | x | x | x | x | -2
CCOC(=O)c1sc(-c2ccc(F)cc2)cc1N | 125 | 0 | 2.1 | 95 | x | 6
CCOC(=O)N/N=C(\CCC(=O)O)c1cccs1 | x | 3.0* | x | x | -16 | 6
CCOc1ccccc1NC(=O)NNC(=O)c1ccc2ccccc2c1 | x | x | x | x | x | 49*
O=c1oc2cc(Br)ccc2n1CSC1=NCCS1 | 98 | 0 | 7.7* | 23 | -7 | 15
COc1ccc2[nH]c3c(=O)n(CCCCCC(=O)NCCC(C)C)c(=S)[nH]c3c2c1 | 89 | 0 | 1 | -2 | -16 | 5
CC(C)C(=O)Nc1nc(-c2ccc([N+](=O)[O-])cc2)cs1 | 120 | -1 | 1.6 | 21 | -12 | -9
CC/C(=N\NC(=O)c1ccoc1C)c1ccc(C)o1 | 130* | 1 | 2 | 114 | -7 | 4
Cc1cc(C)nc(Nc2ncc(O)n2-c2ccc(C)c(C)c2)n1 | 96 | -3 | 1 | -3 | -4 | 7
SMILES | STAT1 activator | PERK inhibitor | NF-kB expr up | APP 5'UTR act | MDM2 E3 inh | AHR activator
CSc1cccc(N2CC(C(=O)Nc3ccccc3N3CCCC3)CC2=O)c1 (stereo not drawn) | x | x | x | x | x | 6
CS(=O)(=O)N1CCN(c2ccccc2NC(=O)c2ccc3ccccc3c2)CC1 | 102 | 0 | 0.47 | -29 | 4 | 39
Cc1cccc2nc(CSc3ncccc3C(=O)O)cn12 | 98 | 1 | 0.87 | 12 | -3 | 4
COc1ccc(OC)c(CNC(=O)C2CCN(S(C)(=O)=O)CC2)c1 | 101 | 0 | 1 | -17 | 3 | -1
O=S(=O)(Nc1cccc(S(=O)(=O)N2CCCC2)c1)c1cccs1 | x | x | x | x | x | 1
CCCOc1ccc(/C=N/Nc2ccccn2)cc1OC | 148* | 0 | 2.4 | 118 | -19 | 35
O=C(Nc1ccccc1)C1=C[C@@H](c2ccc(Br)cc2)C[C@@H](OCCCCO)O1 | 129* | 1 | 1.5 | 21 | x | 2
O=[N+]([O-])C1=CC=C2C(=NC3(CCCCC3)N2O)C1=NCCc1ccccc1 | 99 | 2 | 1.1 | -21 | 31* | x
CC(C)(C)OC(=O)NC1CCN(S(=O)(=O)c2ccc3c(c2)OCCO3)CC1 | x | x | x | x | x | -2
COCCNC(=S)N/N=C(\C)c1ccc(OC)cc1 | 95 | 0 | 1 | 24 | 1 | 54*
Cc1cc(SCC(=O)c2cc3ccccc3o2)nc2ccccc12 | 96 | 0 | 1.2 | 11 | 27 | 52*
COc1ccc(Cl)cc1NC(=O)CCc1ccccc1 | 105 | 0 | 1.6 | -9 | -11 | -1
COc1cc(OC)cc(-c2cc(N)n(S(=O)(=O)c3cccc4nsnc34)n2)c1 | x | 0 | x | x | 1 | 55*
COc1ccc(C2=Nc3ccccc3OC2)cc1 | 123 | 0 | 8.4* | 128 | -9 | 14
Cc1ccc(C(=O)Nc2cccc(C(=O)N/N=C/c3ccc(O)cc3)c2)cc1 | x | x | x | x | x | 56*
COCCCNC(=O)c1cc2c(-c3ccc(Cl)cc3)nn(C)c2s1 | 100 | -1 | 0.77 | -4 | -3 | 64*
Cc1ccc2c(c1)sc(=NC(=O)c1cccs1)n2C | 24 | 0 | 2.2 | 220* | -82 | 56*
O=S(=O)(Nc1c(O)ccc2ccccc12)c1cccc2ccccc12 | x | x | x | x | x | 39
O=C(O)c1ccc(/C=C/c2nc3ccccc3c(=O)[nH]2)cc1 | x | x | x | x | x | -2
O=C(N/N=C/c1ccc(Br)s1)c1c[nH]c2ccccc12 | 138* | 1 | 1.2 | 64 | 5 | 146*
CC(=O)Nc1ccccc1C(=O)C(=O)Nc1ccccc1 | 109 | 0 | 1.1 | 23 | -11 | 12
CN1C(=O)/C(=C/c2cn(CC(=O)NCc3ccco3)c3ccccc23)NC1=S | 98 | 0 | 1.1 | 2 | -7 | 58*
Cc1cc(C)n2nc(C(=O)NCc3ccccc3)cc2n1 | 98 | 0 | 1.3 | 6 | -12 | 0
CCc1ccc(C2CC(c3ccco3)=NN2S(C)(=O)=O)cc1 (stereo not drawn) | 138* | 0 | 4.8* | 155* | -52 | 4
COc1cccc(-c2c3c([nH]c(=O)c2C#N)CCc2cc(OC)ccc2-3)c1 | x | -1 | x | x | -1 | 0
SMILES | STAT1 activator | PERK inhibitor | NF-kB expr up | APP 5'UTR act | MDM2 E3 inh | AHR activator
CCCNC(=O)c1cc(-c2ccc(Br)cc2)on1 | 120 | 1 | 3.6* | 10 | -16 | -3
Cc1cc(N)n(-c2ccccc2C)n1 | 100 | 1 | 1.2 | -6 | -6 | 0
Cc1cccc(NC(=O)c2ccccc2-c2ccccc2)c1 | 105 | 1 | 1 | 17 | -17 | -1
CCN1CCN(C(=O)c2cc(=O)c3cc(C)ccc3o2)CC1 | x | x | x | x | x | 3
CC1CCN(Cc2nnnn2CCCC(=O)NCCN2CCOCC2)CC1 | x | x | x | x | x | -2
Cc1ccccc1/C=N/NC(=O)Cn1cnc([N+](=O)[O-])n1 | 101 | 1 | 0.94 | -24 | -4 | 1
